Assay results gathered from unrelated publications.
Protocols differ between the studies behind these lines.
Target: Dual specificity tyrosine-phosphorylation-regulated kinase 1A (DYRK1A, Homo sapiens, UniProt Q13627)

SMILES | read-out | action | technique | tested at | measurement | result
CCCS(=O)(=O)Nc1ccc(F)c(C(=O)c2c[nH]c3ncc(-c4ccc(Cl)cc4)cc23)c1F | enzyme activity | inhibitor | – | 1 µM | inhibition | < 10%
O=C(O)c1cc(-c2ccc(C3CCNCC3)cc2)c2ccc(-c3ccc(C(F)(F)F)cc3)cc2c1 | cell-free assay | – | competition with immobilised ligand | 1 µM | remaining binding | 100%
Cc1cc(NC(=O)c2cccc3cc(-c4cccc5[nH]nc(N)c45)ccc23)ccc1F | enzyme activity | inhibitor | – | 0.1 µM | activity vs control | 110%
Cn1cncc1C1=CN(c2ncnc3[nH]cnc23)CCS1 | enzyme activity | inhibitor | radiometric | 2 µM | inhibition | 95.4%
CCN(CC)CCNC(=O)c1c(C)[nH]c(/C=C2\C(=O)Nc3ccc(F)cc32)c1C | cell-free assay | – | – | 0.5 µM | remaining signal | 56.9%
Cn1c2c(c3ccc(Cl)c(Cl)c31)C(C#N)C1(CCNCC1)NC2=O (racemic) | thermal stability | – | DSF | 10 µM | ΔTm | 2.5 °C
Cc1c(NC(=O)c2cc(C(N)=O)nc3cc(F)ccc23)c(C(F)(F)F)nn1Cc1ccc(C(C)(C)C)cc1 | cell-free assay | – | competition with immobilised ligand | 1 µM | remaining binding | 100%
COc1cc2ncnc(Nc3ccc(Oc4ccccc4)c(C)c3C)c2cc1OC | enzyme activity | inhibitor | – | 1 µM | inhibition | 1%
N#Cc1cccc(Nc2nc3cc(C(=O)O)ccc3c3cncnc23)c1 | enzyme activity | inhibitor | radiometric | 1 µM | remaining activity | 3%
CC1(C)NC(=O)c2[nH]c3c(Cl)c(Cl)ccc3c2C1C#N (stereo not shown) | thermal stability | – | DSF | 10 µM | ΔTm | 2.6 °C
CC(C)[C@H](CO)Nc1nc(Nc2cccc(Cl)c2)c2ncn(C(C)C)c2n1 | cell-free assay | – | – | 0.5 µM | remaining signal | 65.4%
O=C(O)c1ccc2c(c1)nc(Nc1cccc(F)c1)c1ncncc12 | enzyme activity | inhibitor | radiometric | 1 µM | remaining activity | 1%
O=C(N1CCS(=O)(=O)CC1)N1C[C@H](c2ccc(OC(F)(F)F)cc2)C[C@H](c2nc(C3CC3)no2)C1 | cell-free assay | – | competition with immobilised ligand | 1 µM | remaining binding | 100%
O=C(O)c1ccc2c(c1)nc(NCc1ccccc1)c1ncncc12 | enzyme activity | inhibitor | radiometric | 1 µM | remaining activity | 61%
CN(C)C1CCN(CC#Cc2nn(C3CCCC3)c3nc(NCc4ccccc4)ncc23)C1 (stereo not shown) | enzyme activity | inhibitor | FRET | 1 µM | inhibition | 4%
O=C(O)c1ccc2c(c1)nc(Nc1ccccc1)c1ncncc12 | enzyme activity | inhibitor | radiometric | 1 µM | remaining activity | 3%

SMILES | read-out | action | technique | tested at | measurement | result
CS(=O)(=O)CCNCc1ccc(-c2ccc3ncnc(Nc4ccc(OCc5cccc(F)c5)c(Cl)c4)c3c2)o1 | cell-free assay | – | – | 0.5 µM | remaining signal | 101%
O=C(O)c1ccc2c(c1)nc(Nc1ccc3ccccc3c1)c1ncncc12 | enzyme activity | inhibitor | radiometric | 1 µM | remaining activity | -1%
CO[C@@H](C)c1c(Nc2ccc([C@@H](N(C)C(=O)C3CCS(=O)(=O)CC3)C(F)(F)F)cc2)cnc2cc(Cl)nn12 | cell-free assay | – | competition with immobilised ligand | 1 µM | remaining binding | 92%
CN1CCC2(CC1)NC(=O)c1c(c3ccc(Cl)c(Cl)c3n1C)C2C#N (racemic) | thermal stability | – | DSF | 10 µM | ΔTm | 1 °C
Cc1ccc(C(=O)Nc2ccc(CN3CCN(C)CC3)c(C(F)(F)F)c2)cc1C#Cc1cnc2cccnn12 | cell-free assay | – | – | 23.5 nM | remaining signal | 81%
O=C(O)c1ccc2c(c1)nc(NCCc1cccc(F)c1)c1ncncc12 | enzyme activity | inhibitor | radiometric | 1 µM | remaining activity | 18%
Cn1c2c(Cl)c(Cl)ccc2c2cn[nH]c(=O)c21 | thermal stability | – | DSF | 10 µM | ΔTm | 1.3 °C
O=C1NC(c2ccccn2)Sc2ccccc21 (stereo not shown) | cell-free assay | – | competition with immobilised ligand | 1 µM | remaining binding | 100%
O=C(O)c1ccc2c(c1)nc(NCCc1cccc(Cl)c1)c1ccncc12 | enzyme activity | inhibitor | radiometric | 1 µM | remaining activity | 17%
O=S(=O)(NC1CCC(c2cc(F)ccc2F)(S(=O)(=O)c2ccc(Cl)cc2)CC1)C(F)(F)F (stereo not shown) | cell-free assay | – | competition with immobilised ligand | 1 µM | remaining binding | 78%
O=C1Nc2ccc(Cl)cc2C1=Cc1cc(Cl)c(O)c(Cl)c1 | cell-free assay | – | – | 0.5 µM | remaining signal | 95.6%
CC(=O)N1CCC(c2ccc(C(=O)NC(=N)N)cc2C(F)(F)F)CC1 | cell-free assay | – | competition with immobilised ligand | 1 µM | remaining binding | 74%
COc1cc(/C=C/C(=O)CC(=O)/C=C/c2ccc(O)c(OC)c2)ccc1O | enzyme activity | inhibitor | – | 1 µM | activity vs control | 20%
C[C@@H]1CN(c2cc(-c3nn(C)c4ccc(OC5(C)CC5)cc34)ncn2)C[C@H](C)O1 | cell-free assay | – | competition with immobilised ligand | 1 µM | remaining binding | 81%
O=C(O)c1ccc2c(c1)nc(NCc1ccccc1)c1ccncc12 | enzyme activity | inhibitor | radiometric | 1 µM | remaining activity | 49%
